Hits are enriched below; roughly 3% of the tested compounds scored in any of these assays.
MEKK3 PB1 HTS: modulators of MEKK3-MEK5 PB1 binding, primary screen, biochemical, wildtype MEKK3, multiplex bead flow cytometry, Alexa488-MEK5; bead-based flow cytometry, Alexa488-MEK5 binding to MEKK3; actives lie on both sides; 0 = blocked by unlabeled MEK5, 100 = vehicle; binding response (% of control), % at 10 µM; hit rate 1.4% among 290,000;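 active means binding response more than 3 SD above or below the average of its plate-row segment, actives on both sides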;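 further: Alexa488 bead fluorescence after subtracting the streptavidin-only scavenger bead signal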
Apaf-1 inh: inhibitors of human Apaf-1 apoptosome, primary screen, biochemical, DEVD-Rh110 fluorescence, uHTS. reconstituted apoptosome caspase-3 activity. inhibition, % at 20 µM. hit rate 0.71% among 330,000. Apoptotic protease-activating factor 1 (Homo sapiens), O14727; active means inhibition of at least 40% at 20 µM;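 further: plate controls were DMSO wells for no effect and DEVD-CHO caspase inhibitor wells for full effect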
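System: reconstituted apoptosome with Apaf-1, cytochrome c, caspase-9, procaspase-3, dATP; Signal: Rh110 fluorescence intensity; Schedule: 30 min compound preincubation, 50 min activation, room temperature; Reagent: cytochrome c trigger plus (Z-DEVD)2-Rh110 caspase-3 substrate.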
UBC13 inh: UBC13 polyubiquitin chain formation inhibitors, primary screen, biochemical, TR-FRET, uHTS; hit rate 0.47% among 330,000; Ubiquitin-conjugating enzyme E2 N (Homo sapiens), P61088; AID 485273, 2010; inhibition, % at 20 µM; in the data active means inhibition above about 45%, passing the limit was not always enough
Target sequence (P61088 whole entry, looked up): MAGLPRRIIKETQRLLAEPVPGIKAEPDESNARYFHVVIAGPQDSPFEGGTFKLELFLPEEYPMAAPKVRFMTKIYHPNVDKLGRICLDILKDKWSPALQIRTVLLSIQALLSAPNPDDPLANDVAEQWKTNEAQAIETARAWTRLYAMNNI
MEKK2wt PB1 HTS: modulators of MEK5 binding to wildtype MEKK2, primary screen, biochemical, multiplex bead flow cytometry, Alexa488-MEK5; hit rate 1.1% among 290,000; AID 1531, 2009; binding response (% of control), % at 10 µM; Mitogen-activated protein kinase kinase kinase 2 (Homo sapiens), Q9Y2U5; Alexa488-MEK5 binding to MEKK2 WT; actives lie on both sides; in the data active means binding response below about 67% or above about 130%
UCH37 inh: inhibitors of human UCH37 deubiquitinase, primary screen, biochemical, Ub-AMC cleavage, fluorescence. Ubiquitin carboxyl-terminal hydrolase isozyme L5 (Homo sapiens), Q9Y5K5. hit rate 0.33% among 330,000. AID 588478, 2011. inhibition, % (concentration not given with the values). purified proteasome/UCH37;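 active means mean inhibition over replicate wells above about 20%, limit read from the data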;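 further: 0% = compound-free wells with enzyme and 100% = wells lacking proteasome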
Target sequence (Q9Y5K5 whole entry, looked up): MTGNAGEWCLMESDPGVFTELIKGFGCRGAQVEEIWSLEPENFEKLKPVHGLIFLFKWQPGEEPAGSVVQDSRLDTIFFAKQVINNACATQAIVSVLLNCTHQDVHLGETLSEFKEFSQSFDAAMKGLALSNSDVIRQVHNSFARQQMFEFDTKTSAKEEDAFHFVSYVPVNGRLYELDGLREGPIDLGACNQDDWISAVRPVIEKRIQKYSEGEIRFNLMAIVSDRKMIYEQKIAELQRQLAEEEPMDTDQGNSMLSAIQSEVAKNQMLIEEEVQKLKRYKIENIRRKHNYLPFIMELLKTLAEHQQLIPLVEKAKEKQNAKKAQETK
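Material: Human UCH37 enzyme supplied as purified proteasome complex | Schedule: 30 min compound-proteasome preincubation then 25 min substrate reaction, room temperature | Detection: AMC fluorescence from Ub-AMC cleavage, excitation 355 nm, emission 460 nm | Benchmarks: Wells without proteasome as full block, compound-free enzyme plus substrate as uninhibited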
MEKK2mut PB1 HTS: MEK5 binding signal on mutant MEKK2 PB1, primary screen, biochemical, multiplex bead flow cytometry, Alexa488-MEK5 | Alexa488-MEK5 binding to MEKK2 mutant | percent response, % at 10 µM | hit rate 0.35% among 290,000; in the data active means percent response above about 24%, passing the limit was not always enough
Apaf-1 inh conf2: Apaf-1 inhibitors, single-dose retest, confirmation, biochemical, fluorescence, DEVD-Rh110, 20 µM; AID 504614, 2011; reconstituted apoptosome, caspase-3 DEVD-Rh110 fluorescence; inhibition, % at 20 µM; hit rate 25% among 1,800; shares compounds with Apaf-1 inh;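 active means mean inhibition of at least 40% at 20 µM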;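 further: plate controls were DMSO wells for no effect and DEVD-CHO caspase inhibitor control wells for full effect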
Rh110 interf inh: Rh110 fluorescence interference by putative Apaf-1 inhibitors, confirmation, artefact control for Apaf-1 inhibitor project, biochemical, 20 µM; activation (fluorescence interference), % at 20 µM; 1,800 tested, under 10 active; shares compounds with Apaf-1 inh; quenched caspase reaction;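 active means signal rise of 40% or more at 20 µM, treated as a fluorescence artifact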
Apaf1 inh interf: fluorescence interference of Apaf-1 inhibitor hits, dose response, artefact control for Apaf-1 inhibitor project; fluorescence interference counterscreen, Apaf-1 assay format; shares compounds with Apaf-1 inh; IC50, µM; 460 tested, under 10 active; call rule not given here
* = called active by the depositor.

`Nc1c(C(=O)OCC2CCCO2)c2nc3ccccc3nc2n1Cc1cccs1` (stereo not given) gave MEKK3 PB1 HTS 92, Apaf-1 inh 56*, UBC13 inh 5, MEKK2wt PB1 HTS 94, UCH37 inh -155, MEKK2mut PB1 HTS 4, Apaf-1 inh conf2 23 and Rh110 interf inh 5.
`CCN(CC)P(=O)(c1nccn1C)N(CC)CC` gave MEKK3 PB1 HTS 97, Apaf-1 inh -9, UBC13 inh 7, MEKK2wt PB1 HTS 92, UCH37 inh 2 and MEKK2mut PB1 HTS -8.
Screening COCCCn1c(N)c(C(=O)OCCOC)c2nc3ccccc3nc21 returned MEKK3 PB1 HTS 103, Apaf-1 inh 95*, UBC13 inh -10, MEKK2wt PB1 HTS 105, UCH37 inh inactive, MEKK2mut PB1 HTS 4, Apaf-1 inh conf2 16 and Rh110 interf inh 12.
`CCP(=S)(CC)c1ccc(N(C)C)cc1` gave MEKK3 PB1 HTS 101, Apaf-1 inh 2, UBC13 inh -3, MEKK2wt PB1 HTS 97, UCH37 inh 1 and MEKK2mut PB1 HTS 0.
Screening c1cncc(C2Nc3cccc4cccc(c34)N2)c1 returned MEKK3 PB1 HTS 97, Apaf-1 inh 42*, UBC13 inh -45, MEKK2wt PB1 HTS 114, UCH37 inh 8, MEKK2mut PB1 HTS 12, Apaf-1 inh conf2 11 and Rh110 interf inh 1.
For CC(C)OCCCNC(=O)c1c(N)n(Cc2cccs2)c2nc3ccccc3nc12 the results were MEKK3 PB1 HTS 106, Apaf-1 inh 95*, UBC13 inh 6, MEKK2wt PB1 HTS 101, MEKK2mut PB1 HTS 1, Apaf-1 inh conf2 34 and Rh110 interf inh 14.
For CCOP(=O)(OCC)C(O)c1ccccc1 (stereo not given) the results were MEKK3 PB1 HTS 105, Apaf-1 inh -23, UBC13 inh -2, MEKK2wt PB1 HTS 106, UCH37 inh 3 and MEKK2mut PB1 HTS 4.
`CC(C)CCn1c(N)c(C(=O)NCc2cccs2)c2nc3ccccc3nc21` gave MEKK3 PB1 HTS 104, Apaf-1 inh 89*, UBC13 inh 13, MEKK2wt PB1 HTS 120, UCH37 inh -174, MEKK2mut PB1 HTS 9, Apaf-1 inh conf2 30 and Rh110 interf inh 5.
`CCCNC(=O)c1c(N)n(Cc2ccc3c(c2)OCO3)c2nc3ccccc3nc12` gave MEKK3 PB1 HTS 95, Apaf-1 inh 83*, UBC13 inh 8, MEKK2wt PB1 HTS 82, UCH37 inh -86, MEKK2mut PB1 HTS -5, Apaf-1 inh conf2 20 and Rh110 interf inh -4.
Screening COCCNC(=O)c1c(N)n(CCC(C)C)c2nc3ccccc3nc12 returned MEKK3 PB1 HTS 101, Apaf-1 inh 82*, UBC13 inh 36, MEKK2wt PB1 HTS 94, UCH37 inh inactive, MEKK2mut PB1 HTS 4, Apaf-1 inh conf2 30 and Rh110 interf inh 9.
For Cc1c(N=Nc2c(O)[nH]c(=O)[nH]c2=O)c(=O)n(-c2ccccc2)n1C the results were MEKK3 PB1 HTS 101, Apaf-1 inh 1, UBC13 inh -97, MEKK2wt PB1 HTS 94, UCH37 inh 17 and MEKK2mut PB1 HTS -7.
Screening CC(C)CNC(=O)c1c(N)n(Cc2ccco2)c2nc3ccccc3nc12 returned MEKK3 PB1 HTS 101, Apaf-1 inh 45*, UBC13 inh -13, MEKK2wt PB1 HTS 92, UCH37 inh -220, MEKK2mut PB1 HTS -5, Apaf-1 inh conf2 32 and Rh110 interf inh 18.
O=C(CF)NC(NC(=S)Nc1ccccc1O)C(Cl)(Cl)Cl (stereo not given) was read as MEKK3 PB1 HTS 102, Apaf-1 inh 8, UBC13 inh -9, MEKK2wt PB1 HTS 98 and MEKK2mut PB1 HTS 3.
`CCC(CO)NC(=O)C1C=C2c3cccc4[nH]cc(c34)CC2N(C)C1` (stereo not given) gave MEKK3 PB1 HTS 61, Apaf-1 inh 40, UBC13 inh 19, MEKK2wt PB1 HTS 70, UCH37 inh -89 and MEKK2mut PB1 HTS -20.
Screening CC(=O)NC1=C(N2CC2C)C(=O)C(NC(C)=O)=C(N2CC2C)C1=O (stereo not given) returned UCH37 inh 8.
CCCN1CCO[C@@H]2c3cc(O)ccc3OC[C@H]21 was read as Apaf-1 inh 5, UBC13 inh -2 and UCH37 inh 3.
CC(c1ccc(F)cc1)n1cc(C(=O)NCc2ccc3c(c2)OCO3)nn1 (stereo not given) was read as MEKK3 PB1 HTS 103, Apaf-1 inh 11, UBC13 inh -6, MEKK2wt PB1 HTS 104, UCH37 inh 4 and MEKK2mut PB1 HTS 3.
For COCCNC(=O)c1c(NC(=O)c2ccc(Br)o2)n(Cc2ccccc2)c2nc3ccccc3nc12 the results were MEKK3 PB1 HTS 99, Apaf-1 inh 67*, UBC13 inh -16, MEKK2wt PB1 HTS 92, UCH37 inh -67, MEKK2mut PB1 HTS -2, Apaf-1 inh conf2 25 and Rh110 interf inh -7.
Cc1ccccc1C1=NCC(=S)Nc2ccc(Cl)cc21 was read as MEKK3 PB1 HTS 94, Apaf-1 inh 3, UBC13 inh 11, MEKK2wt PB1 HTS 98, UCH37 inh 1 and MEKK2mut PB1 HTS 1.
For C[N+]1=C(/C=C/Nc2ccccc2)C(C)(C)c2ccccc21 the results were MEKK3 PB1 HTS 103, Apaf-1 inh -4, UBC13 inh -9, MEKK2wt PB1 HTS 110, UCH37 inh 4 and MEKK2mut PB1 HTS 10.

High-throughput results from PubChem BioAssay.
